Reference: ChEMBL document CHEMBL3822452, “Polyphenolic compounds with anti-tumour potential from Corchorus olitorius (L.) Tiliaceae, a Nigerian leaf vegetable” (2016)
Activity calls are given as the source filed them. No cut-off for these calls is given here.

Legend:
PC-3 = assay: Cytotoxicity against human PC3 cells assessed as reduction in cell viability after 48 hrs by alamar blue assay; assay type: functional, cell-based
HeLa [1] = assay: Cytotoxicity against human HeLa cells assessed as cell viability at 800 uM after 48 hrs by alamar blue assay relative to control; assay type: functional; settings: read-out: Activity
Procedure, shortened: (§1)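 HeLa cells in MEM with 10% FBS, 1% NEAA, 2 mM glutamine and 1% antibiotic-antimycotic were seeded at 1 x 10^5 cells/ml and grown 24 h at 37°C, 5% CO2. They were exposed 48 h to compound serially diluted in growth medium, in duplicate wells. Alamar Blue was added for 3 h, then 30 min at room temperature, and fluorescence read at ex 544/em 590 nm. Values are % of DMSO-only control, means ± SEM, with ANOVA and Dunnett's test.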

HeLa [2] = assay: Cytotoxicity against human HeLa cells assessed as cell viability at 1600 uM after 48 hrs by alamar blue assay relative to control; assay type: functional; settings: read-out: Activity; procedure, shortened: as §1
HeLa [3] = assay: Cytotoxicity against human HeLa cells assessed as loss of cells after 48 hrs by inverted microscopic analysis; assay type: functional, cell-based
Procedure, shortened: (§2)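 HeLa cultures were treated 48 h with increasing compound concentrations in growth medium, with controls given growth medium only. Bright-field images were then taken on an inverted microscope at x10 and examined for cell loss and rounding of remaining cells.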

NCI-H460 = assay: Cytotoxicity against human H460 cells assessed as reduction in cell viability after 48 hrs by alamar blue assay; assay type: functional, cell-based
HeLa [4] = assay: Cytotoxicity against human HeLa cells assessed as cell rounding after 48 hrs by inverted microscopic analysis; assay type: functional, cell-based; procedure, shortened: as §2

SMILES	Activity (PC-3)	viability at 800 µM (HeLa [1])	viability at 1600 µM (HeLa [2])	Activity (HeLa [3])	Activity (NCI-H460)	Activity (HeLa [4])
COc1cc(/C=C/C(=O)OC(=O)/C=C/c2ccc(O)c(OC)c2)ccc1O	inactive	22.3%	5.3%	Dose-dependent effect	inactive	Dose-dependent effect
COC(=O)[C@@]1(OC(=O)/C=C/c2ccc(O)c(O)c2)C[C@@H](O)[C@@H](OC(=O)/C=C/c2ccc(O)c(O)c2)[C@H](OC(=O)/C=C/c2ccc(O)c(O)c2)C1	inactive	71%	19.6%	Dose-dependent effect	inactive	Dose-dependent effect
